procasp3 activ – activators of human procaspase-3 D3A mutant, primary screen, biochemical, absorbance, PC-3 D3A mutant, single concentration; Caspase-3 (Homo sapiens), P42574; recombinant procaspase-3 D3A, Ac-DEVD-pNA absorbance 405 nm; activation, % at 8.5 µM; 0.11% of 330,000 active;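 active means activation above the mean of all tested compounds plus 3 SD, cut at about 21% in these data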
Target sequence (P42574 whole entry D9A/D28A/D175A): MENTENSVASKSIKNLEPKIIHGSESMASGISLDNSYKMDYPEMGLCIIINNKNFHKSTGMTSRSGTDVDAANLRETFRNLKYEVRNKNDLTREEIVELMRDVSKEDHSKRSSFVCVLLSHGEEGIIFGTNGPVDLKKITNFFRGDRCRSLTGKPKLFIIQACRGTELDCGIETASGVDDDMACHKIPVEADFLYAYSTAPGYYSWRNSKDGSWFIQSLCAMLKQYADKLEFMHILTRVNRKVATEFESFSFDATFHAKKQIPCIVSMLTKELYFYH
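Assay system – Procaspase-3 D3A mutant, all three cleavage aspartates alanine · Controls – DMSO-only low control, 5 µM PC-3 D3A high control · Schedule – 1 h compound preincubation, 2 h substrate hydrolysis at 25 °C · Signal – 405 nm absorbance of p-nitroaniline, reads at 0 and 120 min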
PLCb3 inh – human PLC-beta3 inhibitors, primary screen, biochemical, fluorescence; 1-phosphatidylinositol 4,5-bisphosphate phosphodiesterase beta-3 (Homo sapiens), Q01970; Purified PLC-beta3, fluorogenic substrate; inhibition, % at 12.2 µM; 0.18% of 370,000 active; AID 720704, 2013; in the data active means inhibition above about 11%
sPLA2-III inh – human group III sPLA2 inhibitors, primary screen, biochemical, QFRET, BODIPY PC-A2 liposome substrate; inhibition, % at 12.2 µM; AID 743126, 2013; Group 3 secretory phospholipase A2 (Homo sapiens), Q9NZ20; 0.56% of 370,000 active; QFRET BODIPY PC-A2 liposome hydrolysis, fluorescence;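 active means inhibition above mean plus 3 SD of compounds lying within the high and low control bounds, cut at about 19% in these data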
PLC-gamma1 inh – PLC-gamma1 enzyme inhibitors, primary screen, biochemical, fluorescence, purified enzyme. 1-phosphatidylinositol 4,5-bisphosphate phosphodiesterase gamma-1 (Homo sapiens), P19174. fluorogenic substrate. inhibition, % at 12.2 µM. 0.84% of 370,000 active. AID 720700, 2013
procasp7 counter – procaspase-7 activators, primary screen, counter-screen for procaspase-3 activator project, biochemical, absorbance, HTS, human | activation, % at 8.5 µM | recombinant procaspase-7, Ac-DEVD-pNA absorbance 405 nm; D23A/D198A/D206A triple mutant, cannot self-cleave; scale: DMSO 0, 5 µM enzyme 100 | 0.093% of 330,000 active;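 active means percent activation above the screen-wide mean plus 3 SD, cut at about 25% in these data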
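Assay system: Uncleavable procaspase-7 mutant enzyme | Input: 2 µM procaspase-7 mutant as dispensed | Timing: 1 h compound preincubation, 2 h substrate cleavage, 25 °C | Repeats: One well per compound | Control set: DMSO wells as 0%, DMSO with 5 µM added PC-7 as 100% | Technique: Epi-absorbance of released pNA at 405 nm, two timepoints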
Arrestin-AP2 inh – inhibitors of beta-arrestin/AP2 binding, primary screen, biochemical, GPCR trafficking, flow cytometry; inhibition, % at 10 µM; beta-arrestin 1 C-terminal peptide binding to AP2 beta2-adaptin appendage (human); 0.31% of 340,000 active; FITC-arrestin peptide / GST-AP2 beads; AP2 beta2 appendage carries R879A mutation;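 active means inhibition above a set limit, near 3 SD of compounds lacking own fluorescence, cut at about 54% in these data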
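Material – AP2 appendage R879A on GSH beads · Buffer or medium – PBS with 0.05% Tween 20 and 0.1% BSA · Probe or stimulus – fluorescein-tagged arrestin peptide at 50 nM final · Incubation – compound with beads 12 min RT, then probe 1 h RT · Detection – high-throughput flow cytometry of beads, ex 488, em 535 nm · Evaluation – percent response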
PLCgamma1 ctr – PLC-gamma1 enzyme inhibitors, counter-screen for PLC-beta3 inhibitor project, biochemical, fluorescence. AID 743258, 2014. 3.1% of 3,300 active. purified PLC-gamma1, fluorogenic substrate. inhibition, % at 12.3 µM. shares compounds with PLC-gamma1 inh
PLCb3 confirm – PLC-beta3 inhibitor confirmation, biochemical, fluorescence, purified enzyme | shares compounds with PLC-gamma1 inh | fluorogenic substrate fluorescence | inhibition, % at 12.3 µM | 1% of 3,300 active | AID 743261, 2014; in the data active means inhibition above about 11%
Hits are given with their value; 0 = inactive; - = no result given. An excerpt weighted towards active compounds, which were near 1.9% of everything screened. Unless noted, no stated cut-off is given here; in the data, active means inhibition above about 9.5%; inactive means the rest.

SMILES | procasp3 activ | PLCb3 inh | sPLA2-III inh | PLC-gamma1 inh | procasp7 counter | Arrestin-AP2 inh | PLCgamma1 ctr | PLCb3 confirm
COC(=O)[C@]12C[C@H](CC(=O)N3CCSCC3)C(=O)N(Cc3ccc(Cl)cc3Cl)C1=C[C@H](C1CCCC1)O[C@@H]2C | - | 0 | 0 | 0 | - | - | - | -
O=c1c2ccccc2c(C=NCc2ccccn2)c(O)n1-c1ccccc1 | 0 | 0 | 0 | 0 | 0 | 0 | - | -
COC(=O)[C@]12C[C@H](CC(=O)NCCCCc3ccccc3)C(=O)N(CCc3ccc(OC)c(OC)c3)C1=C[C@H](C1CCCC1)O[C@@H]2C | - | 0 | 0 | 0 | - | - | - | -
Cc1ccccc1CN1CCCCC(NC(=O)c2cccc([N+](=O)[O-])c2)C1=O (stereo not given) | - | 0 | 0 | 0 | - | - | - | -
CCc1ccc(C(=O)NNC(=O)c2ccc(OCC(=O)N3CCOCC3)c(OC)c2)cc1 | 0 | 0 | 0 | 13.1 | 0 | 0 | 0 | 0
COC(=O)c1cnc(Nc2nc(C(N)Cc3ccc(OC)cc3)cs2)nc1C(F)(F)F (stereo not given) | - | 0 | 0 | 0 | - | - | - | -
O=S1(=O)c2ccc(N3CC[C@H](O)C3)cc2O[C@@H]2CCN1C2 | - | 0 | 0 | 0 | - | - | - | -
CCn1c(CNc2ccc(F)cc2)nnc1SCC(=O)Nc1ccccc1OC | 0 | 0 | 0 | 11 | 0 | 0 | 0 | 0
COCCN1CCCc2nc(-c3ccc(F)cc3)ccc21 | - | 0 | 0 | 0 | - | - | - | -
CN(C)c1ccc(NC(=O)C(=O)NCCOc2ccccc2)cc1 | 0 | 0 | 0 | 0 | 0 | 0 | - | -
Cc1ccc(C(=O)Oc2coc(CSc3nnc(NC(=O)C4CC4)s3)cc2=O)cc1C | - | 0 | 0 | 11 | - | 0 | 0 | 0
CCOC(=O)C1CCN(C(=O)C(C)(C)NC(=O)Nc2ccc(Cl)cc2Cl)CC1 | - | 0 | 0 | 0 | - | - | - | -
CCOC(=O)C1=C(C)OC2(O)c3ccccc3C(=O)C12O (stereo not given) | 0 | 0 | 0 | 10 | 0 | 0 | 0 | 0
C=CC[C@@H](CC(=O)N[C@H](CO)Cc1ccccc1)C(=O)N[C@@H](COC(=O)[C@H](CC=C)CC(=O)OC(C)(C)C)Cc1ccccc1 | 0 | 0 | 0 | 9.5 | 0 | 0 | 0 | 0
CCN(CC)CCCn1c2c(c(SCC(=O)Nc3cc(C)cc(C)c3)nc1=O)CCC2 | - | 0 | 0 | 13 | - | - | 0 | 0
CCCCn1cnc2c1c(=O)[nH]c(=O)n2CCCC | 0 | 11 | 0 | 0 | 0 | 0 | 0 | 0
Cc1cc(C)nc(NCC(O)COc2ccccc2C)n1 (stereo not given) | 0 | 0 | 0 | 12.3 | 0 | 0 | 0 | 0
COc1ccc(CCN(C)C(=O)c2cc(-c3ccccc3)nc3ccccc23)cc1OC | - | 0 | 0 | 0 | - | 0 | - | -
O=S(=O)(NC1CCCC1)c1ccccc1Br | 0 | 16 | 0 | 0 | 0 | 0 | 0 | 0
Cc1csc(SC(C)C(=O)Nc2ccc3c(c2)OCCO3)n1 (stereo not given) | 0 | 0 | 0 | 0 | 0 | 0 | - | -
O=[N+]([O-])c1ccc(N2CCN(Cc3ccccc3)CC2)nc1 | 0 | 0 | 0 | 0 | 0 | 0 | - | -
Cc1ccc([N+](=O)[O-])cc1CN1CCN(c2ncc(Cc3ccccc3)cn2)CC1 | - | 14 | 0 | 0 | - | - | 0 | 0

Compound activity as filed in PubChem.
